Measured values from paper PMC12069892 (Acta Pharmaceutica Sinica. B, 2025).
≈ marks a conversion by molar mass, not a printed value. Blank lines part the entries; values can stand above or below the molecule they belong to.

Tests used:
P. aeruginosa DK2 [1] = assay: MIC by micro broth dilution; assay type: cell-based, Pseudomonas aeruginosa; details: for MIC: Pseudomonas aeruginosa, DK2, 18 h, read-out: MIC, derivative alone, P. aeruginosa DK2, 18 h, 100% growth inhibition; for MIC, antibiotic alone: P. aeruginosa DK2
CYP2B6 = target: T1, CYP2B6 (Homo sapiens, UniProt P20813); assay: Human CYP450 inhibition assay; assay type: in vitro ADME
T1 sequence (P20813 1-491): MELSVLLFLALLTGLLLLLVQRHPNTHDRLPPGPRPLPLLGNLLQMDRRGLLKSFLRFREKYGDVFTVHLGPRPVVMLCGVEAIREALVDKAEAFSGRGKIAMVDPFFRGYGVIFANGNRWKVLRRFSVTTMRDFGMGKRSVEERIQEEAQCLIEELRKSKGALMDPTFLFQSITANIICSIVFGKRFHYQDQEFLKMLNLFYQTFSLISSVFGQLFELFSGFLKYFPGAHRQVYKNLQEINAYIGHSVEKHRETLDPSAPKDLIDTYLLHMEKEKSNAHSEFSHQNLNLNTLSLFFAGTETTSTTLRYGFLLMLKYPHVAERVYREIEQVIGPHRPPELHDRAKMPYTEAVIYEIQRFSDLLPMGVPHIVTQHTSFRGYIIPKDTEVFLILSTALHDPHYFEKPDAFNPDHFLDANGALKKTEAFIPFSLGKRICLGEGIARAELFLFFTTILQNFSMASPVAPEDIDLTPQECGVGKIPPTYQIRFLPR

P. aeruginosa PAO1 = assay: C. elegans liquid medium killing and rescue assay; assay type: in vivo, Caenorhabditis elegans
CYP1A2 = target: T2, CYP1A2 (Homo sapiens, UniProt P05177); assay: Human CYP450 inhibition assay; assay type: in vitro ADME
T2 sequence (P05177 1-516): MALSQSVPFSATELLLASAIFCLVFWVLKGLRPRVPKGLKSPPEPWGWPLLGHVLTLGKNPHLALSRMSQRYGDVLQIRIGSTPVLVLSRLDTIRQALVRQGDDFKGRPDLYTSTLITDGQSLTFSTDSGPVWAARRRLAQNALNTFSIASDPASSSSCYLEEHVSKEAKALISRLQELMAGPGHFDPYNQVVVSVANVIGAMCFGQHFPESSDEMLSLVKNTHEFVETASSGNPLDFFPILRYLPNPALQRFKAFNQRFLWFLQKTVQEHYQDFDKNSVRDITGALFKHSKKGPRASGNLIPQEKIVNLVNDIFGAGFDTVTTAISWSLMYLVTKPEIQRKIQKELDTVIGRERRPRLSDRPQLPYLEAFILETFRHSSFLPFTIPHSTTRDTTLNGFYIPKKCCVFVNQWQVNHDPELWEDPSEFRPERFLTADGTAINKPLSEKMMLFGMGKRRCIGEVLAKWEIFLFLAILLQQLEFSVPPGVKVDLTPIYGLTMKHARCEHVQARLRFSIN

P. aeruginosa DK2 [2] = assay: Biofilm production assay; assay type: cell-based, Pseudomonas aeruginosa
Outline: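 Overnight LB culture (37 ℃, 200 rpm) diluted to OD600 0.01 and treated with compound alone or with polymyxin B. Cells inoculated 1:100 into CPG medium and grown 24 h at 37 ℃, then stained 30 min with 0.1% crystal violet. After water rinses and 1 h air drying, dye solubilised in 95% ethanol; OD570 read. For imaging, coverslip biofilms washed with PBS (pH 7.2), dried 60 ℃ 30 min, stained 15 min with acridine orange/ethidium bromide and examined by confocal microscopy.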

HUVEC = assay: Mammalian cytotoxicity, CCK8; assay type: cell-based; details: Homo sapiens, 24 h, read-out: HUVEC IC50, CCK8, 1 day incubation
Outline: (§1)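 Cells seeded at 10,000 per well in medium with 10% serum. Serially diluted compound added 24 h later and incubated 1 day. Viability measured with CCK8 reagent per kit instructions and expressed as percent of vehicle-treated cells (set to 100).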

P. aeruginosa DK2 [3] = assay: Intracellular ROS detection; assay type: cell-based, Pseudomonas aeruginosa; details: alone and in combination with PB
Outline: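 Drug-treated bacteria collected and suspended in DCFH-DA (final 10 μmol/L), then incubated 20 min at 37 ℃. Cells resuspended in LB, centrifuged 5000 rpm for 5 min and washed to remove free probe. Fluorescence read at 488 nm excitation and 525 nm emission.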

CYP2C8 = target: T3, CYP2C8 (Homo sapiens, UniProt P10632); assay: Human CYP450 inhibition assay; assay type: in vitro ADME
T3 sequence (P10632 1-490): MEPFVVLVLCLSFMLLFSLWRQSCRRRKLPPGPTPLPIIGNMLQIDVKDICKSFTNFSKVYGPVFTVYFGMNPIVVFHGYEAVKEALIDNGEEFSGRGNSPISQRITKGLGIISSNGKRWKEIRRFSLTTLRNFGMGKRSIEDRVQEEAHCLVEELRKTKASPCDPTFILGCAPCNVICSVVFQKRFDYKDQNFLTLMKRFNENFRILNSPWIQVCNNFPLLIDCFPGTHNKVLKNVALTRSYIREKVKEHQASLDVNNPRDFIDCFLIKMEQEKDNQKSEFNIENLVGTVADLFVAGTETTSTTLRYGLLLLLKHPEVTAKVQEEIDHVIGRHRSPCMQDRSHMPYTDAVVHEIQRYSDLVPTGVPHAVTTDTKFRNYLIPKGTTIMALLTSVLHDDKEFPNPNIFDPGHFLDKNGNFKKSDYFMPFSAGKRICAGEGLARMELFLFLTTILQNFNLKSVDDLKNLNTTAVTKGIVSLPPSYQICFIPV

CYP2C9 = CYP2C9 (Homo sapiens, UniProt P11712); assay: Human CYP450 inhibition assay; assay type: in vitro ADME
P. aeruginosa DK2 [4] = assay: Oxidative stress; assay type: cell-based, Pseudomonas aeruginosa; details: PB 0.25 or 0.5 μg/mL; 15 or A22 4 or 8 μg/mL, with or without PB
Outline: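 Culture diluted to 0.01 and treated with compounds. At OD600 1.0, 3 mL collected, washed in 1 mL PBS, then resuspended in PBS with 0.2 mol/L H2O2 and shaken 15 min at 37 ℃. Suspensions diluted 10^1–10^7 in PBS, 5 μL spotted onto LB agar, and incubated 37 ℃ for 1–2 days before colony counting.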

hERG potassium channels = hERG potassium channels (Homo sapiens, UniProt Q12809); assay: hERG channel Qpatch assay; assay type: cell-based
CYP2C19 = CYP2C19 (Homo sapiens, UniProt P33261); assay: Human CYP450 inhibition assay; assay type: in vitro ADME; details: Inhibition for CYP isoforms IC50, 2C19, human liver microsomes, 40 min
Water solubility assay = assay type: physicochemical; details: thermodynamic from solid
Outline: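 Standard curve made from methanol solutions (0.56–0.0011 mg/mL) using HPLC UV peak area at 254 nm. Excess solid stirred in water for 24 h to give a […] solution, then analysed by HPLC at 254 nm. Solubility calculated from the standard curve.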

[5] = Stability in liver microsomes; assay type: in vitro ADME, mouse
P. aeruginosa DK2 [6] = assay: Intracellular NADH oxidase; assay type: cell-based, Pseudomonas aeruginosa
Outline: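 Bacteria treated with compounds singly and in combination; 1 mL harvested at OD600 = 1.0. NOX activity measured with a commercial kit by its extraction method and expressed as relative activity.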

P. aeruginosa DK2 [7] = assay: Murine wound infection model; assay type: in vivo, BALB/c female mice; details: mouse
Outline: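 Female mice, 6–8 weeks old and 20–22 g, were anesthetized with 4% chloral hydrate and shaved dorsally. A ~5 mm wound was made and inoculated with 30 μL DK2 (5 × 10^8 CFU). From 48 h post-infection, wounds received saline, polymyxin alone, or polymyxin plus test compound twice daily. Test compound was given in saline with 0.1% Tween 80 and polymyxin in saline. Wounds and body weight were monitored daily. Wound tissue was homogenized in sterile PBS and plated for CFU.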

CYP2D6 = CYP2D6 (Homo sapiens, UniProt P10635); assay: Human CYP450 inhibition assay; assay type: in vitro ADME
P. aeruginosa DK2 [8] = assay: Bacterial ATP level assay; assay type: cell-based, Pseudomonas aeruginosa
Outline: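 Cells treated with compounds singly and in combination and harvested at OD600 = 1.0 (2 mL), centrifuged, then extraction solution added. Lysed by sonication in an ice bath; extract kept on ice. Absorbance read at 340 nm at 10 s and again after 3 min at 25 ℃ using a commercial ATP kit. ATP expressed relative to control.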

[9] = Stability in liver microsomes; assay type: in vitro ADME, human
[10] = Plasma protein binding assay; assay type: in vitro ADME; details: human
Outline: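 Equilibrium dialysis: compound-spiked plasma placed on the donor side, blank buffer on the receiver side, 5 h at 37 ℃; T0 plasma samples also taken. Donor and receiver aliquots matrix-matched with the opposite matrix. Quenched with acetonitrile containing internal standard, vortexed, centrifuged 4000×g 10 min, and supernatant diluted with water. Analysed by LC–MS/MS alongside reference compounds.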

CYP3A4 = CYP3A4 (Homo sapiens, UniProt P08684); assay: Human CYP450 inhibition assay; assay type: in vitro ADME
293 T = assay: Mammalian cytotoxicity, CCK8; assay type: cell-based; details: Homo sapiens, HEK-293T, 24 h, read-out: 293 T IC50, CCK8, 1 day incubation
Outline: as §1

P. aeruginosa DK2 [11] = assay: Time-kill assay; assay type: cell-based, Pseudomonas aeruginosa; details: for Effect on bacterial growth when used alone (time-kill): A22 10 or 20 μmol/L, PB 0.5 or 1 μg/mL
P. aeruginosa DK2 [12] = assay: Resistance assay by serial passaging; assay type: cell-based, Pseudomonas aeruginosa; details: passaged with PB alone (64 μg/mL); start 256 μg/mL

Chain of CYP3A4 (P08684 whole entry): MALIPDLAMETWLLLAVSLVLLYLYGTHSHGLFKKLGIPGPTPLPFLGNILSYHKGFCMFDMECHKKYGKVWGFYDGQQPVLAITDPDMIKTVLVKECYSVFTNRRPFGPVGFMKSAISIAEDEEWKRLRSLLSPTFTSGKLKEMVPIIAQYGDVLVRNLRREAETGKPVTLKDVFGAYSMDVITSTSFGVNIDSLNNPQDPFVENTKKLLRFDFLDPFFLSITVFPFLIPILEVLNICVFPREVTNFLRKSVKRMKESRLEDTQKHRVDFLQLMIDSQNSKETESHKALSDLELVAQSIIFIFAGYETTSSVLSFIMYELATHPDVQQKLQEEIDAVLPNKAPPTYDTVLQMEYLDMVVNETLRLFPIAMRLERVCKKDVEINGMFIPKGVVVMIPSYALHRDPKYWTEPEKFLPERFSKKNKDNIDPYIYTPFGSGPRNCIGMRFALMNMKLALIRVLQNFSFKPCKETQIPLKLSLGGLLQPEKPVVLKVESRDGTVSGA
Chain of CYP2C9 (P11712 whole entry): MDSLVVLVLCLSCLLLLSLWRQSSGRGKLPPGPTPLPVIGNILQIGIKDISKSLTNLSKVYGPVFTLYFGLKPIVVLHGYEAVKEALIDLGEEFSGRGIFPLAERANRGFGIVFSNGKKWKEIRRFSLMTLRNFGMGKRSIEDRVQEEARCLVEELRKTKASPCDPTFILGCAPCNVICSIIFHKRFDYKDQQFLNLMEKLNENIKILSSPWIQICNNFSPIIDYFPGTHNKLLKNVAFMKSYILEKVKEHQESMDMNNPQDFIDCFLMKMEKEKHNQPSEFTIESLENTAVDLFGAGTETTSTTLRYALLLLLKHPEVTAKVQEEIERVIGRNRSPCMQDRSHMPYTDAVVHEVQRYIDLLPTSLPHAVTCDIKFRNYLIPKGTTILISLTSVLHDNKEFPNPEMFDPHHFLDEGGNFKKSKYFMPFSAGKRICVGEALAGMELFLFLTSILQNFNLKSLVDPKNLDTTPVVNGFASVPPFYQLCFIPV
Chain of CYP2C19 (P33261 whole entry, canonical isoform): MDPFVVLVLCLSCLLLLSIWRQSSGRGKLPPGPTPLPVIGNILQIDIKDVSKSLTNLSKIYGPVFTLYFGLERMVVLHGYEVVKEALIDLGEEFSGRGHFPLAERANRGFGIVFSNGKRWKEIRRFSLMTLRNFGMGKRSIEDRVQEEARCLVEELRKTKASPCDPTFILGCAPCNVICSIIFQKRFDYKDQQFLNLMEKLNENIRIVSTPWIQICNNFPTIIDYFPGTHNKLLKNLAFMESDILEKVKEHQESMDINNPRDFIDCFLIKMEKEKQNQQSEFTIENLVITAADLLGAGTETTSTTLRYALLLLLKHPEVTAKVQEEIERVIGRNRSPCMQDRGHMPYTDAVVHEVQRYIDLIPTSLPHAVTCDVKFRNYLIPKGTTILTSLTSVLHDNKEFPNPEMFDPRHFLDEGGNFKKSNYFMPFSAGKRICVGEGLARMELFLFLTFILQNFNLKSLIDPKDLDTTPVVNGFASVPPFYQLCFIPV
Chain of CYP2D6 (P10635 whole entry): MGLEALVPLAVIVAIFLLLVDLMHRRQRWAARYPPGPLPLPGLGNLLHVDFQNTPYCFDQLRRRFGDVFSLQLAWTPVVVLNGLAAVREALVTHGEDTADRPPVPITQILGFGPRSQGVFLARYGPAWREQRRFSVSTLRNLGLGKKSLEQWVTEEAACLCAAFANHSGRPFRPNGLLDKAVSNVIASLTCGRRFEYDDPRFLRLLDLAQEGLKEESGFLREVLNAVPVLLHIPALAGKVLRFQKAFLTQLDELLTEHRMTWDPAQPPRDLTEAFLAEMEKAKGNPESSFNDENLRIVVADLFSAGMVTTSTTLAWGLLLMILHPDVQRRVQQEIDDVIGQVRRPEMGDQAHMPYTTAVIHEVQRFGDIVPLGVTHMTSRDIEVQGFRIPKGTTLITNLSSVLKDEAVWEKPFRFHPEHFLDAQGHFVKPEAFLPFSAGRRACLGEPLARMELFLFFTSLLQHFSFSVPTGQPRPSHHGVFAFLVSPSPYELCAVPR
Chain of hERG potassium channels (Q12809 whole entry, canonical isoform): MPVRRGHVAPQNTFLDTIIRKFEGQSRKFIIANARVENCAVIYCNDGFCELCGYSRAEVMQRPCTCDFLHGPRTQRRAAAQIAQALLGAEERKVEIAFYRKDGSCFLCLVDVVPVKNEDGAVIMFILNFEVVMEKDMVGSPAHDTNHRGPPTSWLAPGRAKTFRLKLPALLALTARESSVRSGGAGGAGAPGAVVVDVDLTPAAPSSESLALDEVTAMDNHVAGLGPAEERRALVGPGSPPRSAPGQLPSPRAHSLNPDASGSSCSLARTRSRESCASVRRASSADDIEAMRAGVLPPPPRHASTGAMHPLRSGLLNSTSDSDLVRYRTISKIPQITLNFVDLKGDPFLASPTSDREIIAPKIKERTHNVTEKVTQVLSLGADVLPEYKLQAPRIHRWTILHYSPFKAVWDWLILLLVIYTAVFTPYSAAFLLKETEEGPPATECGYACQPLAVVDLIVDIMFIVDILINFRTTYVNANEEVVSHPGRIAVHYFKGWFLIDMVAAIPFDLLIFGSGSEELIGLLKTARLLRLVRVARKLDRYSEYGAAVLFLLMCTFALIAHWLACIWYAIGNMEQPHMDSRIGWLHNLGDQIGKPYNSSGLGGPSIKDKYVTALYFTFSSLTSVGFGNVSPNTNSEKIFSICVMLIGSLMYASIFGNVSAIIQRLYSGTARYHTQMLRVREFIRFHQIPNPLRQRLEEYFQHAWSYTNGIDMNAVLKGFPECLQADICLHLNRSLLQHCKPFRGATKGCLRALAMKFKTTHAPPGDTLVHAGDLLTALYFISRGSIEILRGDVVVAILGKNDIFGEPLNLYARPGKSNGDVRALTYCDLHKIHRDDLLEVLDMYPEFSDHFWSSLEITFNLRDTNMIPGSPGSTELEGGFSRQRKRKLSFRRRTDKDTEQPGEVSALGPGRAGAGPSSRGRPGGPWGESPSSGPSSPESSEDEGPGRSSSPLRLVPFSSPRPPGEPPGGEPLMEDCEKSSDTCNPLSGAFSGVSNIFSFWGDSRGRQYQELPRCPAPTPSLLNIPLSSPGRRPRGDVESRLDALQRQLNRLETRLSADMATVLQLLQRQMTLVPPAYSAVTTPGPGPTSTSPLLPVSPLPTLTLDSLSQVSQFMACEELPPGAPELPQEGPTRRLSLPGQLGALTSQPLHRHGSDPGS

MIC (P. aeruginosa DK2 [1]): 50 to 100 µM (≈ 17.2 to 34.4 µg/mL)
Molecule: O=C(Nc1ccc([N+](=O)[O-])cc1C(F)(F)F)c1cc(F)ccc1O [A25]

MIC (P. aeruginosa DK2 [1]): 50 to 100 µM (≈ 14.6 to 29.2 µg/mL)
Molecule: O=C(Nc1ccc([N+](=O)[O-])cc1O)c1cc(F)ccc1O [A20]

Molecule: O=C(Nc1ccc(C(F)(F)F)cc1C(F)(F)F)c1cc(F)ccc1O [A22]
IC50 (CYP2B6): > 33 µM
Survival of PAO1-infected worms, combination (P. aeruginosa PAO1; 8 μg/mL A22 and 8 μg/mL PB): synergistically extended the lifespan of the worms
Survival of PAO1-infected worms, monotherapy (P. aeruginosa PAO1; C. elegans N2 infected with P. aeruginosa PAO1): neither A22 nor PB had significant therapeutic effects
IC50 (CYP1A2): 6.13 µM
Inhibitory effect on biofilm formation, combination (P. aeruginosa DK2 [2]; 8 μg/mL A22 with 0.25 or 0.5 μg/mL PB): significantly enhanced
Biofilm formation, A22 alone (P. aeruginosa DK2 [2]; 4 and 8 μg/mL, crystal violet and CLSM): potent inhibitory activity against biofilm formation
IC50 (HUVEC): > 150 µM
ROS levels (P. aeruginosa DK2 [3]): significantly elevating ROS levels
IC50 (CYP2C8): 2.61 µM
IC50 (CYP2C9): 0.29 µM
CFU under oxidative stress (H2O2) (P. aeruginosa DK2 [4]): significantly reduced CFU
IC50 (hERG potassium channels): 6.94 µM
IC50 (CYP2C19): 20.5 µM
solubility at 24 h (Water solubility assay): 4 µg/mL (≈ 10.9 µM)
MLM Remaining (t = 1 h) ([5]; mouse liver microsomes): 46.31%
half-life ([5]; mouse, liver microsomes, pH 7.4): 54.4 min
MIC (P. aeruginosa DK2 [1]): > 1000 µM
NOX activity, compound alone (P. aeruginosa DK2 [6]): significantly increased
NOX activity, in combination with PB (P. aeruginosa DK2 [6]): further significant increase
Bacterial load in infected wounds, combination (P. aeruginosa DK2 [7]; A22 10 mg/kg and PB 1 mg/kg, versus control and monotherapy): significantly reduced bacterial loads in the infected wounds
Bacterial load in infected wounds, monotherapy (P. aeruginosa DK2 [7]; A22 10 mg/kg or PB 1 mg/kg, after 7 days of treatment): neither A22 monotherapy (10 mg/kg) nor PB monotherapy (1 mg/kg) exhibited significant antibacterial effects
IC50 (CYP2D6): 1.88 µM
ATP levels, monotherapy (P. aeruginosa DK2 [8]): reduced ATP levels
Reduction in ATP levels, combined with PB (P. aeruginosa DK2 [8]): even more pronounced
HLM Remaining (t = 1 h) ([9]; human liver microsomes): 23.96%
half-life ([9]; human, liver microsomes, pH 7.4): 29.1 min
fraction unbound at 5 h [10]: 0.0206
IC50 (CYP3A4): > 33 µM
IC50 (293 T): > 150 µM
Time of complete inhibition of bacterial growth (P. aeruginosa DK2 [11]; A22 10 μmol/L with PB 1 μg/mL): 36 h
Time of complete inhibition of bacterial growth (P. aeruginosa DK2 [11]; A22 20 μmol/L with PB 1 μg/mL): 24 h
Effect on bacterial growth when used alone (time-kill) (P. aeruginosa DK2 [11]): neither A22 (10 μmol/L = 3.67 μg/mL, or 20 μmol/L = 7.34 μg/mL) nor PB (0.5 or 1 μg/mL) significantly affected bacterial growth
Time of first substantial reduction in CFUs (P. aeruginosa DK2 [11]; A22 combined with PB): 2 h

MIC, antibiotic alone (P. aeruginosa DK2 [1]): > 256 µg/mL
Molecule: Colistin [reference compound]

MIC (P. aeruginosa DK2 [1]): 50 to 100 µM (≈ 16.3 to 32.6 µg/mL)
Molecule: O=C(NNc1ccc([N+](=O)[O-])cc1Cl)c1cc(F)ccc1O [A3]

Molecule: Polymyxin B [reference compound]
MIC of PB after 14 generations (P. aeruginosa DK2 [12]): 1024 µg/mL
CFU under oxidative stress (H2O2) (P. aeruginosa DK2 [4]): did not reduce CFU
MIC, antibiotic alone (P. aeruginosa DK2 [1]): 256 µg/mL
Effect on bacterial growth when used alone (time-kill) (P. aeruginosa DK2 [11]): neither A22 (10 μmol/L = 3.67 μg/mL, or 20 μmol/L = 7.34 μg/mL) nor PB (0.5 or 1 μg/mL) significantly affected bacterial growth
